In brackets after ≈: the same amount, converted by molar mass. Activity calls are given as the source filed them. No cut-off for these calls is given here.
Tests used:
Staphylococcus aureus [1] = test: Antibacterial activity against benzylpenicillin-resistant Staphylococcus aureus after 17 hrs by serial two fold dilution method; format: functional
Method in brief: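 Agar dilution MIC. Compound was serially diluted twofold in Mueller-Hinton agar. The surface was inoculated with a diluted 18-24-h broth culture […]. Plates were incubated 17 h at 37 °C. MIC was taken as the lowest concentration giving complete or virtually complete inhibition of visible growth.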

Enterobacter cloacae = test: Antibacterial activity against Enterobacter cloacae after 17 hrs by serial two fold dilution method; format: functional
Providencia stuartii = test: Antibacterial activity against Providencia stuartii after 17 hrs by serial two fold dilution method; format: functional
Method in brief: (§1)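 Agar dilution MIC: compound serially diluted twofold in Mueller-Hinton agar. Plate surfaces were inoculated with a suitably diluted 18-24-h broth culture and incubated 17 h at 37 °C. MIC was read as the lowest concentration giving complete or virtually complete inhibition of visible growth.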

Escherichia coli [2] = test: Antibacterial activity against Escherichia coli after 17 hrs by serial two fold dilution method; format: functional; method in brief: as §1
Enterococcus faecalis = test: Antibacterial activity against Staphylococcus faecalis after 17 hrs by serial two fold dilution method; format: functional; method in brief: as §1
Klebsiella pneumoniae [3] = test: Antibacterial activity against Klebsiella pneumoniae after 17 hrs by serial two fold dilution method; format: functional; method in brief: as §1
Streptococcus pyogenes [4] = test: Antibacterial activity against Streptococcus pyogenes after 17 hrs by serial two fold dilution method; format: functional; method in brief: as §1
Klebsiella aerogenes = test: Antibacterial activity against Enterobacter aerogenes after 17 hrs by serial two fold dilution method; format: functional
[5] = test system: Staphylococcus epidermidis; test: Antibacterial activity against Staphylococcus epidermidis after 17 hrs by serial two fold dilution method; format: functional; method in brief: as §1
Staphylococcus aureus [6] = test: Antibacterial activity against Staphylococcus aureus after 17 hrs by serial two fold dilution method; format: functional; method in brief: as §1
Pseudomonas aeruginosa = test: Antibacterial activity against Pseudomonas aeruginosa after 17 hrs by serial two fold dilution method; format: functional; method in brief: as §1
Salmonella [7] = test: Antibacterial activity against Salmonella schottmuelleri after 17 hrs by serial two fold dilution method; format: functional; method in brief: as §1
Streptococcus pneumoniae = test: Antibacterial activity against Streptococcus pneumoniae after 17 hrs by serial two fold dilution method; format: functional; method in brief: as §1
Proteus vulgaris = test: Antibacterial activity against Proteus vulgaris after 17 hrs by serial two fold dilution method; format: functional; method in brief: as §1
Proteus mirabilis [8] = test: Antibacterial activity against Proteus mirabilis after 17 hrs by serial two fold dilution method; format: functional; method in brief: as §1
Bacteroides fragilis = test: Antibacterial activity against Bacteroides fragilis after 17 hrs by serial two fold dilution method; format: functional, organism-based
Streptococcus pyogenes [9] = test: Antibacterial activity against Streptococcus pyogenes infected in po dosed CD1 mouse assessed as host survival administered 1 and 4 hrs after infection measured on day 4; format: functional
Haemophilus influenzae = test: Antibacterial activity against Haemophilus influenzae after 17 hrs by serial two fold dilution method; format: functional, organism-based
Fusobacterium varium = test: Antibacterial activity against Fusobacterium varium after 17 hrs by serial two fold dilution method; format: functional, organism-based
Klebsiella pneumoniae [10] = test: Antibacterial activity against Klebsiella pneumoniae infected in sc dosed CD1 mouse assessed as host survival administered 1 and 4 hrs after infection measured on day 4; format: functional
Method in brief: (§2)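 Male albino CD-1 mice, 20 (± 1) g, infected intraperitoneally with a bacterial suspension giving uniformly lethal infection. Groups of ten mice were treated subcutaneously with antibiotic at 1 and 4 h post-infection. Survival over 4 days was recorded.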

Proteus mirabilis [11] = test: Antibacterial activity against Proteus mirabilis infected in sc dosed CD1 mouse assessed as host survival administered 1 and 4 hrs after infection measured on day 4; format: functional; method in brief: as §2
Neisseria gonorrhoeae = test: Antibacterial activity against Neisseria gonorrhoeae after 17 hrs by serial two fold dilution method; format: functional, organism-based
Staphylococcus aureus [12] = test: Antibacterial activity against benzylpenicillin-resistant Staphylococcus aureus infected in sc dosed CD1 mouse assessed as host survival administered 1 and 4 hrs after infection measured on day 4; format: functional; method in brief: as §2
Salmonella [13] = test: Antibacterial activity against Salmonella schottmuelleri infected in sc dosed CD1 mouse assessed as host survival administered 1 and 4 hrs after infection measured on day 4; format: functional; method in brief: as §2
Escherichia coli [14] = test: Antibacterial activity against Escherichia coli infected in sc dosed CD1 mouse assessed as host survival administered 1 and 4 hrs after infection measured on day 4; format: functional; method in brief: as §2

SMILES	MIC (Staphylococcus aureus [1])	MIC (Enterobacter cloacae)	MIC (Providencia stuartii)	MIC (Escherichia coli [2])	MIC (Enterococcus faecalis)	MIC (Klebsiella pneumoniae [3])	MIC (Streptococcus pyogenes [4])	MIC (Klebsiella aerogenes)	MIC [5]	MIC (Staphylococcus aureus [6])	MIC (Pseudomonas aeruginosa)	MIC (Salmonella [7])	MIC (Streptococcus pneumoniae)	MIC (Proteus vulgaris)	MIC (Proteus mirabilis [8])	other results
CC(=O)OCC1=C(C(=O)O)N2C(=O)[C@@H](NC(=O)Cc3cccs3)[C@H]2SC1 [CEPHALOTHIN]	0.4 µg/mL (≈ 1.01 µM)	> 100 µg/mL	100 µg/mL (≈ 252 µM)	6.2 µg/mL (≈ 15.6 µM)	100 µg/mL (≈ 252 µM)	3.1 µg/mL (≈ 7.82 µM)	0.1 µg/mL (≈ 0.252 µM)	> 50 µg/mL	0.4 µg/mL (≈ 1.01 µM)	0.1 µg/mL (≈ 0.252 µM)	> 100 µg/mL	0.8 µg/mL (≈ 2.02 µM)	0.1 µg/mL (≈ 0.252 µM)	> 100 µg/mL	6.2 µg/mL (≈ 15.6 µM)	–
CC(=O)OCC1=C(C(=O)O)N2C(=O)[C@@H](NC(=O)Cn3cccc3)[C@H]2SC1	1.6 µg/mL (≈ 4.22 µM)	> 100 µg/mL	50 µg/mL (≈ 132 µM)	6.2 µg/mL (≈ 16.3 µM)	> 100 µg/mL	6.2 µg/mL (≈ 16.3 µM)	0.4 µg/mL (≈ 1.05 µM)	> 100 µg/mL	3.1 µg/mL (≈ 8.17 µM)	0.8 µg/mL (≈ 2.11 µM)	> 100 µg/mL	3.1 µg/mL (≈ 8.17 µM)	0.4 µg/mL (≈ 1.05 µM)	> 100 µg/mL	12.5 µg/mL (≈ 32.9 µM)	–
Cc1nnc(SCC2=C(C(=O)O)N3C(=O)[C@@H](NC(=O)Cn4cccc4C=O)[C@H]3SC2)s1	0.8 µg/mL (≈ 1.67 µM)	> 100 µg/mL	> 100 µg/mL	50 µg/mL (≈ 104 µM)	> 100 µg/mL	50 µg/mL (≈ 104 µM)	0.2 µg/mL (≈ 0.417 µM)	> 100 µg/mL	1.6 µg/mL (≈ 3.34 µM)	0.4 µg/mL (≈ 0.834 µM)	> 100 µg/mL	12.5 µg/mL (≈ 26.1 µM)	0.2 µg/mL (≈ 0.417 µM)	> 100 µg/mL	100 µg/mL (≈ 209 µM)	–
CC(=O)OCC1=C(C(=O)O)N2C(=O)[C@@H](NC(=O)Cn3cccc3C=O)[C@H]2SC1	1.6 µg/mL (≈ 3.93 µM)	> 100 µg/mL	> 100 µg/mL	100 µg/mL (≈ 245 µM)	> 100 µg/mL	50 µg/mL (≈ 123 µM)	0.4 µg/mL (≈ 0.982 µM)	> 100 µg/mL	3.1 µg/mL (≈ 7.61 µM)	0.8 µg/mL (≈ 1.96 µM)	> 100 µg/mL	50 µg/mL (≈ 123 µM)	–	> 100 µg/mL	100 µg/mL (≈ 245 µM)	–
Cc1nnc(SCC2=C(C(=O)O)N3C(=O)[C@@H](NC(=O)Cn4cccc4)[C@H]3SC2)s1	0.8 µg/mL (≈ 1.77 µM)	100 µg/mL (≈ 221 µM)	25 µg/mL (≈ 55.4 µM)	12.5 µg/mL (≈ 27.7 µM)	> 100 µg/mL	6.2 µg/mL (≈ 13.7 µM)	0.1 µg/mL (≈ 0.221 µM)	100 µg/mL (≈ 221 µM)	0.8 µg/mL (≈ 1.77 µM)	0.2 µg/mL (≈ 0.443 µM)	> 100 µg/mL	6.2 µg/mL (≈ 13.7 µM)	0.1 µg/mL (≈ 0.221 µM)	> 100 µg/mL	25 µg/mL (≈ 55.4 µM)	–
Cc1nnc(SCC2=C(C(=O)O)N3C(=O)[C@@H](NC(=O)Cn4cnnn4)[C@H]3SC2)s1 [CEFAZOLIN]	0.4 µg/mL (≈ 0.88 µM)	–	> 50 µg/mL	0.8 µg/mL (≈ 1.76 µM)	> 100 µg/mL	1.6 µg/mL (≈ 3.52 µM)	0.1 µg/mL (≈ 0.22 µM)	> 50 µg/mL	0.8 µg/mL (≈ 1.76 µM)	0.2 µg/mL (≈ 0.44 µM)	> 100 µg/mL	1.6 µg/mL (≈ 3.52 µM)	0.1 µg/mL (≈ 0.22 µM)	> 100 µg/mL	6.2 µg/mL (≈ 13.6 µM)	Activity (Bacteroides fragilis): inactive; ED50 (Streptococcus pyogenes [9]): 1.8 mg/kg; Activity (Haemophilus influenzae): inactive; Activity (Fusobacterium varium): inactive; ED50 (Klebsiella pneumoniae [10]): 42 mg/kg; ED50 (Proteus mirabilis [11]): 79 mg/kg; Activity (Neisseria gonorrhoeae): inactive; ED50 (Staphylococcus aureus [12]): 22 mg/kg; ED50 (Salmonella [13]): 2.2 mg/kg; ED50 (Escherichia coli [14]): 0.6 mg/kg
Cn1nnnc1SCC1=C(C(=O)O)N2C(=O)[C@@H](NC(=O)Cn3ccc4ccccc43)[C@H]2SC1	0.2 µg/mL (≈ 0.412 µM)	50 µg/mL (≈ 103 µM)	25 µg/mL (≈ 51.5 µM)	12.5 µg/mL (≈ 25.7 µM)	> 100 µg/mL	12.5 µg/mL (≈ 25.7 µM)	0.05 µg/mL (≈ 0.103 µM)	50 µg/mL (≈ 103 µM)	0.4 µg/mL (≈ 0.824 µM)	0.1 µg/mL (≈ 0.206 µM)	> 100 µg/mL	6.2 µg/mL (≈ 12.8 µM)	–	> 100 µg/mL	50 µg/mL (≈ 103 µM)	–
CCOC(=O)C(C(=O)N[C@@H]1C(=O)N2C(C(=O)O)=C(COC(C)=O)CS[C@H]12)n1cccc1 (stereo partly specified)	6.2 µg/mL (≈ 13.7 µM)	25 µg/mL (≈ 55.4 µM)	12.5 µg/mL (≈ 27.7 µM)	25 µg/mL (≈ 55.4 µM)	> 100 µg/mL	25 µg/mL (≈ 55.4 µM)	0.4 µg/mL (≈ 0.886 µM)	25 µg/mL (≈ 55.4 µM)	3.1 µg/mL (≈ 6.87 µM)	1.6 µg/mL (≈ 3.54 µM)	> 100 µg/mL	25 µg/mL (≈ 55.4 µM)	0.4 µg/mL (≈ 0.886 µM)	> 100 µg/mL	50 µg/mL (≈ 111 µM)	–
Cc1nnc(SCC2=C(C(=O)O)N3C(=O)[C@@H](NC(=O)Cn4ccc5ccccc54)[C@H]3SC2)s1	0.2 µg/mL (≈ 0.399 µM)	100 µg/mL (≈ 199 µM)	25 µg/mL (≈ 49.8 µM)	50 µg/mL (≈ 99.7 µM)	> 100 µg/mL	50 µg/mL (≈ 99.7 µM)	0.05 µg/mL (≈ 0.0997 µM)	100 µg/mL (≈ 199 µM)	0.4 µg/mL (≈ 0.797 µM)	0.1 µg/mL (≈ 0.199 µM)	> 100 µg/mL	25 µg/mL (≈ 49.8 µM)	≤ 0.025 µg/mL	> 100 µg/mL	50 µg/mL (≈ 99.7 µM)	–
CC1=C(C(=O)O)N2C(=O)[C@@H](NC(=O)Cn3ccc4ccccc43)[C@H]2SC1	3.1 µg/mL (≈ 8.35 µM)	> 100 µg/mL	> 100 µg/mL	> 100 µg/mL	> 100 µg/mL	> 100 µg/mL	0.8 µg/mL (≈ 2.15 µM)	> 100 µg/mL	6.2 µg/mL (≈ 16.7 µM)	1.6 µg/mL (≈ 4.31 µM)	> 100 µg/mL	> 100 µg/mL	1.6 µg/mL (≈ 4.31 µM)	> 100 µg/mL	> 100 µg/mL	–
Cn1nnnc1SCC1=C(C(=O)O)N2C(=O)[C@@H](NC(=O)Cn3cccc3C=O)[C@H]2SC1	1.6 µg/mL (≈ 3.45 µM)	> 100 µg/mL	50 µg/mL (≈ 108 µM)	12.5 µg/mL (≈ 27 µM)	> 100 µg/mL	12.5 µg/mL (≈ 27 µM)	0.2 µg/mL (≈ 0.431 µM)	100 µg/mL (≈ 216 µM)	3.1 µg/mL (≈ 6.69 µM)	0.8 µg/mL (≈ 1.73 µM)	> 100 µg/mL	6.2 µg/mL (≈ 13.4 µM)	–	> 100 µg/mL	50 µg/mL (≈ 108 µM)	–
